Each structure is given as a SMILES string.

Format in all cases: functional
Test [1] deals with Rattus norvegicus. The test is described as follows: Effect upon subcutaneous administration on TSH suppression in rat was determined. The gist of the method:
(§1)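 Male Sprague-Dawley rats on chow with 1.5% cholesterol and 0.5% cholic acid for 2 weeks, then s.c. once daily for 7 days (vehicle 10% m-pyrol, 5% ethanol, 5% cremaphor, 80% water; n = 6/dose), doses 1.54–9240 nmol/kg/day. Plasma TSH measured by rat RIA and cholesterol by clinical analyzer in aortic blood after pentobarbital. ED50 = dose giving 50% suppression from vehicle, in nmol/kg/day.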

The species entered for test [2] is Rattus norvegicus. Description: Ratio of ED50TSH to that of ED50chol was determined. The gist of the method:
as §1

In test [3] the test system is Rattus norvegicus. Description: Effect upon subcutaneous administration on the heart rate in rat was determined. The gist of the method:
(§2)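 Cholesterol-fed male Sprague-Dawley rats (1.5% cholesterol, 0.5% cholic acid, 2 weeks) dosed s.c. once daily for 7 days, vehicle 10% m-pyrol/5% ethanol/5% cremaphor/80% water, n = 6/dose, 1.54–9240 nmol/kg/day. Heart rate recorded by lead II ECG under 30 mg/kg pentobarbital. ED15 = dose raising heart rate 15% over vehicle; ratio taken against cholesterol ED50 (50% suppression from vehicle).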

For test [4], the species on record is Rattus norvegicus. The test is described as follows: Ratio of ED15HR to that of ED50chol was determined. In outline: as §2
Test [5] has as its system Rattus norvegicus. The test is described as follows: Effect upon subcutaneous administration on cholesterol in rat was determined. In outline: as §1

`CC(C)c1cc(Oc2c(Br)cc(CC(=O)O)cc2Br)ccc1O`: the results for the ED50 with Rattus norvegicus [1] and in the test with Rattus norvegicus [5] were less than 46.2 nM/day/kg and 95.4 nM/day/kg, respectively. Moreover, the TSH/chol in the test listed under Rattus norvegicus [2] is reported as less than 0.5. In the test with Rattus norvegicus [3], this compound displayed an ED15 of 926 nM/day/kg. Also, in the test listed under Rattus norvegicus [4], the HR/chol was determined as 9.7.

For the compound `CC(C)c1cc(Oc2c(Cl)cc(CC(=O)O)cc2Cl)ccc1O`, the figures for the ED50 in the test on Rattus norvegicus [1] and in the test with Rattus norvegicus [5] were 38 nM/day/kg and 82 nM/day/kg, respectively. Also, the TSH/chol in the test listed under Rattus norvegicus [2] was 0.4. Further, in the test on Rattus norvegicus [3], the ED15 was 1077 nM/day/kg. The HR/chol in the test listed under Rattus norvegicus [4] is 13.1.

Regarding `N[C@H](Cc1cc(I)c(Oc2ccc(O)c(I)c2)c(I)c1)C(=O)O` [DETROTHYRONINE], the ED50 with Rattus norvegicus [1] was found to be 7 nM/day/kg; with Rattus norvegicus [5] it was 20 nM/day/kg. Besides, the TSH/chol in the test listed under Rattus norvegicus [2] was found to be 0.3. Moreover, in the test on Rattus norvegicus [3], the ED15 stood at 14 nM/day/kg. Besides, the HR/chol in the test filed under Rattus norvegicus [4] was determined as 0.7.

The values are drawn from ChEMBL document CHEMBL1136772, “Thyroid receptor ligands. 1. Agonist ligands selective for the thyroid receptor beta1” (J Med Chem, 2003).
